Results on two compounds are retold here after article PMC10107792 (Chemistry (Weinheim an Der Bergstrasse, Germany), 2022).

One experiment has as its target T1, MraY from S. aureus (Staphylococcus aureus, UniProt Q2FZ93).
T1 sequence (Q2FZ93 1-321): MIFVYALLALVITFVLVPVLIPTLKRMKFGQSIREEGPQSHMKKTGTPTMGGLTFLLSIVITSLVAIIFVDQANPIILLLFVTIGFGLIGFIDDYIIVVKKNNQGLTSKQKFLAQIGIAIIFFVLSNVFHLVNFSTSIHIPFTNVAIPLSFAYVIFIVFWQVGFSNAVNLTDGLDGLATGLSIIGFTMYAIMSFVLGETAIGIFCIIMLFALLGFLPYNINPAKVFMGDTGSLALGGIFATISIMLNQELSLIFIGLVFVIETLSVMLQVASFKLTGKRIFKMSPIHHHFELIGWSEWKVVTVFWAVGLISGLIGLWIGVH
In kind it is biochemical. In short, it runs like this:
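S. aureus MraY crude membranes (final total protein ~1 mg/mL) with 50 μM undecaprenyl phosphate and 7.5 μM dansylated Park's nucleotide in 100 mM Tris-HCl pH 7.5, 200 mM KCl, 10 mM MgCl2, 0.1% Triton X-100. Fluorescence followed over time (ex 355/em 520 nm). Rate from 0–2 min linear regression; sigmoidal fit against log concentration gives IC50 ± SD. Variant: membranes pretreated with 1 mM diamide, 0 °C, 20 min (final 50 μM).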

The test system of another experiment is E. coli ΔtolC. The experiment is described as follows: Growth inhibition of E. coli ΔtolC. The settings on record: conjugate vs. non-conjugated 9, E. coli ΔtolC. In kind it is cell-based.
In a further experiment the test system is P. aeruginosa PAO1. In kind it is cell-based. The settings on record: growth inhibition, OD 600 nm.
In another experiment the test system is E. coli DH5α. In kind it is cell-based. The settings on record: growth inhibition, efflux-competent strain, OD 600 nm.
In the next experiment the test system is MraY. The settings on record: read-out: MraY inhibition IC50; in vitro; ref 15c; cited from earlier work.
A further experiment concerns S. aureus. To be noted: ref 15c; cited from earlier work.

Where “and” joins values, the source holds several entries; their conditions need not be identical. Identical values can stand only once.

`CC(=O)Oc1cccc(C(=O)N[C@H]2COC(=O)[C@@H](NC(=O)c3cccc(OC(C)=O)c3OC(C)=O)[C@H](CCCNC(=O)CCSSCCCCCCCCCCC(=O)NC[C@H](NC(=O)[C@H](CCCCN)NC(=O)N[C@H](C(=O)O)C(C)C)C(=O)NCCCN[C@@H](C[C@H]3O[C@@H](n4ccc(=O)[nH]c4=O)[C@H](O)[C@@H]3O)C(=O)O)OC(=O)[C@@H](NC(=O)c3cccc(OC(C)=O)c3OC(C)=O)COC2=O)c1OC(C)=O` [(AcO)EntKL‐SS‐9]: the IC50 on MraY from S. aureus is 123 nM and 89 nM. Besides, in the experiment with E. coli ΔtolC, the “fold increase of antibacterial activity relative to 9” value is on record as “ca. 11 fold”. Moreover, the “IC50 (P. aeruginosa PAO1)” value with P. aeruginosa PAO1 was above 100 µg/mL. The “IC50 (E. coli DH5α)” value in the experiment on E. coli DH5α is above 100 µg/mL.
Regarding `CO[C@H]1[C@H](O[C@H]([C@H]2O[C@@H](n3ccc(=O)[nH]c3=O)[C@H](O)[C@@H]2O)[C@H](NCCCNC(=O)[C@@H](NC(=O)[C@@H](NC(=O)N[C@H](C(=O)O)C(C)C)[C@@H]2CCNC(=N)N2)[C@@H](OC(=O)CCCCCCCCCCCCC(C)C)C(C)C)C(=O)O)O[C@H](CN)[C@H]1O` [Compound 5, muraymycin B8], the IC50 in the experiment with MraY is 0.004 ± 0.0007 nM. Moreover, in the experiment with S. aureus, the “antibacterial activity against S. aureus” value is reported as “promising antibacterial activity”.

Usually IC50 stands for the concentration at which inhibition is half-maximal.
